What was measured:
[1] = target: T1, Aldo-keto reductase family 1 member B1 (Homo sapiens, UniProt P15121); experiment: The compound was tested for inhibitory activity against Aldose reductase from human placenta
Method in brief: (§1)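 Aldose reductase purified from human placenta, with NADP present throughout purification and storage, kept at –20 °C. Assay in 0.1 M sodium phosphate pH 7 with 10 mM D,L-glyceraldehyde substrate and 0.1 mM NADPH at 25 ± 1 °C. NADPH oxidation followed as A340 decrease. Initial rates corrected for the rate without aldehyde substrate. Ki derived from Dixon plots.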

[2] = target: T1, Aldo-keto reductase family 1 member B1; experiment: The compound was tested for inhibitory activity against aldose reductase from human placenta; method in brief: as §1

Row | Ki [1] | Ki [2] | SMILES
1 | 9.3 µM | – | Cc1cc2c(C(C)C)c(O)c(O)c3c2c(c1-c1c(C)cc2c(C(C)C)c(O)c(O)c4c2c1OC4=N)OC3=N
2 | – | 5.3 µM | CCCC(=O)Oc1c(-c2c(C)cc3c(C(C)C)c(O)c(O)c(C#N)c3c2OC(=O)CCC)c(C)cc2c(C(C)C)c(O)c(O)c(C#N)c12
3 | 56 µM | – | COc1c(OC)c(C=O)c2c(OC)c(-c3c(C)cc4c(C(C)C)c(OC)c(OC)c(C=O)c4c3OC)c(C)cc2c1C(C)C
4 | – | 7.3 µM | CC(=O)Oc1c(-c2c(C)cc3c(C(C)C)c(O)c(O)c(C#N)c3c2OC(C)=O)c(C)cc2c(C(C)C)c(O)c(O)c(C#N)c12
5 | 4.3 µM | – | COc1c(-c2c(C)cc3c(C(C)C)c(O)c(O)c(CO)c3c2OC)c(C)cc2c(C(C)C)c(O)c(O)c(CO)c12
6 | – | 3.1 µM | CCCCCC(=O)Oc1c(-c2c(C)cc3c(C(C)C)c(O)c(O)c(C#N)c3c2OC(=O)CCCCC)c(C)cc2c(C(C)C)c(O)c(O)c(C#N)c12
7 | – | 0.31 µM | COc1c(-c2c(C)cc3c(C(C)C)c(O)c(O)c(C=O)c3c2OC)c(C)cc2c(C(C)C)c(O)c(O)c(C=O)c12
8 | 9.7 µM | – | COc1c(OC)c(C=O)c2c(O)c(-c3c(C)cc4c(C(C)C)c(OC)c(OC)c(C=O)c4c3O)c(C)cc2c1C(C)C
9 | 2.8 µM | – | COc1c(-c2c(C)cc3c(C(C)C)c(O)c(O)c(C#N)c3c2OC)c(C)cc2c(C(C)C)c(O)c(O)c(C#N)c12
10 | – | 0.15 µM | Cc1cc2c(C(C)C)c(O)c(O)c3c2c(c1-c1c(C)cc2c(C(C)C)c(O)c(O)c4c2c1OC4=O)OC3=O
11 | 2.5 µM | – | Cc1cc2c(C(C)C)c(O)c(O)c(C#N)c2c(OC(=O)C(C)(C)C)c1-c1c(C)cc2c(C(C)C)c(O)c(O)c(C#N)c2c1OC(=O)C(C)(C)C
12 | – | 6.8 µM | CCC(=O)Oc1c(-c2c(C)cc3c(C(C)C)c(O)c(O)c(C#N)c3c2OC(=O)CC)c(C)cc2c(C(C)C)c(O)c(O)c(C#N)c12
13 | 7.8 µM | – | Cc1cc2c(C(C)C)c(O)c(O)c(/C=N/O)c2c(O)c1-c1c(C)cc2c(C(C)C)c(O)c(O)c(/C=N/O)c2c1O
14 | 1.3 µM | – | C/C=C/C(=O)Oc1c(-c2c(C)cc3c(C(C)C)c(O)c(O)c(C#N)c3c2OC(=O)/C=C/C)c(C)cc2c(C(C)C)c(O)c(O)c(C#N)c12
15 | – | 4.7 µM | CCCCC(=O)Oc1c(-c2c(C)cc3c(C(C)C)c(O)c(O)c(C#N)c3c2OC(=O)CCCC)c(C)cc2c(C(C)C)c(O)c(O)c(C#N)c12

Row | SMILES | Ki [1] | Ki [2]
16 | COc1c(OC)c2c3c(c(-c4c(C)cc5c(C(C)C)c(OC)c(OC)c6c5c4OC6=O)c(C)cc3c1C(C)C)OC2=O | – | 48 µM
17 | Cc1cc2c(C(C)C)c(O)c(O)c(C=O)c2c(O)c1-c1c(C)cc2c(C(C)C)c(O)c(O)c(C=O)c2c1O [GOSSYPOL] | 0.5 µM | –
18 | COc1c(O)c(C=O)c2c(O)c(-c3c(C)cc4c(C(C)C)c(OC)c(O)c(C=O)c4c3O)c(C)cc2c1C(C)C [6,6'-METHOXYGOSSYPOL] | 1.5 µM | –
